Measured values from ChEMBL document CHEMBL1142940, “Use of simple docking methods to screen a virtual library for heteroactivators of cytochrome P450 2C9” (J Med Chem, 2007).
Several values for one entry are separate records, joined by “and”; a condition that tells them apart may be missing. Equal entries are not always repeated.

The compounds below were run against T1, CYP2C9 (Homo sapiens, UniProt P11712) (assay: (§1) Activation of human CYP2C9 assessed as (S)-Flurbiprofen hydroxylation). Conditions: probe (S)-flurbiprofen.
T1 sequence (P11712 whole entry): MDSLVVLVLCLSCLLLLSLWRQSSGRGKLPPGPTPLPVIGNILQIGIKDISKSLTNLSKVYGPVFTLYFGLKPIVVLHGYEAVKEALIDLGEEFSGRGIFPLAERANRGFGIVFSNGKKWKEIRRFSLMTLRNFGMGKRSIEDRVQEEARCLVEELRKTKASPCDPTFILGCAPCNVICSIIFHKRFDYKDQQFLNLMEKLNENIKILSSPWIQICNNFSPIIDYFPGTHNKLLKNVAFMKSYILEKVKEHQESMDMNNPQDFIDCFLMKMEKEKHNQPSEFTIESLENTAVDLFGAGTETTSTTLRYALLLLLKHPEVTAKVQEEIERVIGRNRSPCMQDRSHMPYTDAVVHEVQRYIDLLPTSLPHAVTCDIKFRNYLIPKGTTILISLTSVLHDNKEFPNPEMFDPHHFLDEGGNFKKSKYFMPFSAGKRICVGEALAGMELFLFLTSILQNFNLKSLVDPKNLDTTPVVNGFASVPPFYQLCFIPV
Format: ADME
Set-up: concentration or dose not given beside the values
Method in brief: (§2)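 Reconstituted CYP2C9 (5 pmol) in 0.2 mL incubations with 20 μM (S)-flurbiprofen held constant, 50 mM potassium phosphate pH 7.4, 37 °C for 20 min. Test compounds diluted in DMSO (1% final in all reactions, controls included), screened on a log scale from 0.001–1000 μM depending on solubility. 4′-OH flurbiprofen formation measured after quench. Triplicate reactions.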

Row | SMILES | activity [%]
1 | CC(=O)Oc1ccc(S(=O)(=O)c2ccc(OC(C)=O)cc2)cc1 | 8
2 | [O-][S+](c1ccccc1)c1ccccc1 | 3.5
3 | O=S(=O)(c1ccc(O)cc1)c1ccc(O)cc1 | 95
4 | O=S(=O)(c1ccccc1)c1ccccc1 [(PHENYLSULFONYL)BENZENE] | 40

The remaining lines, values ahead:

Row | activity [%] | SMILES
5 | 50.6 | Cc1ccc(S(=O)(=O)c2ccc(C)cc2)cc1
6 | 4.4 | NCC(=O)Nc1ccc2ccccc2c1
7 | 46 | Cc1cccc(C(=O)[C@@H](O)c2cccc(C)n2)n1
8 | 7.7 | Cn1c(=O)[nH]c(=O)c2ncn(CC(=O)c3ccc(F)cc3)c21
9 | 6.6 | Cc1ccc([C@@H]2NC(=O)c3ccccc3N2)cc1
10 | 3 | Cn1c(=O)c2c(ncn2CN2CCCC2)n(C)c1=O

The compounds below were run against T2, Cytochrome P450 2C9 (Homo sapiens, UniProt P11712) (assay: as §1). Conditions: not given.
T2 sequence (P11712 whole entry): as above
Format: ADME
Set-up: concentration or dose not given beside the values
Method in brief: as §2

Row | activity | SMILES
11 | 95% and 64.1% | Nc1ccc(S(=O)(=O)c2ccc(N)cc2)cc1 [DAPSONE]

The compounds below were run against T1, CYP2C9 (assay: Inhibition of human CYP2C9 assessed as (S)-Flurbiprofen hydroxylation at 100 uM). Conditions: probe (S)-flurbiprofen.
Format: ADME
Method in brief: as §2

Row | inhibition at 100 µM [%] | SMILES
12 | 50 | O=C(c1ccc(F)cc1)c1cnc2sccn12
13 | 50 | CN1C(=O)N(c2ccc(Cl)c(Cl)c2)C(=N)C1=S

Each compound was assayed against T1, CYP2C9 (assay: Inhibition of human CYP2C9 assessed as (S)-Flurbiprofen hydroxylation at 1 uM). Conditions: probe (S)-flurbiprofen.
Format: ADME
Method in brief: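 Reconstituted CYP2C9 (5 pmol) in 0.2 mL incubations with 20 μM (S)-flurbiprofen held constant, in 50 mM potassium phosphate pH 7.4. Run at 37 °C for 20 min, then quenched, and 4′-OH flurbiprofen formation measured. Test compounds were dosed from DMSO on a log scale, with 1% DMSO final in all reactions, in triplicate. Activity is reported as % change versus control.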

Row | SMILES | inhibition at 1 µM [%]
14 | Nc1cc(N)c(N)cc1N | 50

Each compound was assayed against T2, Cytochrome P450 2C9 (assay: Activation of human CYP2C9 assessed as (S)-Flurbiprofen hydroxylation). Conditions: not given.
Set-up: concentration or dose not given beside the values

Row | activity [%] | SMILES
15 | -5 | O=C(O)c1ccc(S(=O)(=O)c2ccc(C(=O)O)cc2)cc1
16 | -10.6 | Nc1ccc(S(=O)(=O)c2ccc([N+](=O)[O-])cc2)cc1
17 | -25 | COc1ccc(S(=O)(=O)c2ccc(OC)cc2)cc1
18 | -17.1 | Nc1ccc(S(=O)(=O)Nc2ncccn2)cc1 [SULFADIAZINE]
19 | -18.8 | Cc1cc(C)nc(NS(=O)(=O)c2ccc(N)cc2)n1 [SULFAMETHAZINE]

Row | SMILES | activity [%]
20 | c1ccc2c(c1)sc1ccccc12 [DIBENZOTHIOPHENE] | -10.6
